Measurements reported in ChEMBL document CHEMBL1156778, “Synthesis and structure-activity studies of biphenyl analogues of the tuberculosis drug (6S)-2-nitro-6-{[4-(trifluoromethoxy)benzyl]oxy}-6,7-dihydro-5H-imidazo[2,1-b][1,3]oxazine (PA-824)” (J Med Chem, 2010).
In brackets after ≈: the same amount, converted by molar mass.

How the values were obtained:
[1] = system: Mycobacterium tuberculosis; experiment: Antitubercular activity against Mycobacterium tuberculosis H37Rv in anaerobic condition after 7 days by low oxygen recovery assay; format: functional; conditions: 168 h
[2] = system: Mycobacterium tuberculosis; experiment: Antitubercular activity against Mycobacterium tuberculosis H37Rv in aerobic condition after 7 days by microplate alamar blue assay; format: functional; conditions: 168 h
In short: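 M. tuberculosis H37Rv, replicating culture; 8-day microplate assay with Alamar blue added on day 7 to read growth. […] Mean of at least two independent determinations ± SD.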

[3] = system: Vero; experiment: Cytotoxicity against african green monkey Vero cells after 72 hrs by MTS assay; format: cell-based; conditions: Chlorocebus sabaeus
In short: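 VERO cells (CCL-81), 72 h exposure, tetrazolium dye read-out.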

[4] = system: Mycobacterium tuberculosis; experiment: Antitubercular activity against Mycobacterium tuberculosis H37Rv infected in BALB/c mouse measured per mouse at 100 mg/kg, po daily for 5 days a week for 3 weeks; format: functional
[5] = system: Mycobacterium tuberculosis; experiment: Antitubercular activity against Mycobacterium tuberculosis H37Rv infected in BALB/c mouse assessed as ratio of lung CFU for compound to lung CFU for PA-824 at 100 mg/kg, po daily for 5 days a week for 3 weeks; format: functional

Row | Structure (SMILES) | MIC [1] | MIC [2] | IC50 [3] | CFU [4] | fold change (FC) [5]
1 | O=[N+]([O-])c1cn2c(n1)OC[C@@H](OCc1cccc(-c3cccc(OC(F)(F)F)c3)c1)C2 | 3.5 µM (≈ 1.52 µg/mL) | 0.4 µM (≈ 0.174 µg/mL) | > 125 µM | – | –
2 | O=[N+]([O-])c1cn2c(n1)OC[C@@H](OCc1cccc(-c3cccc(OCCCO)c3)c1)C2 | 2.5 µM (≈ 1.06 µg/mL) | 0.58 µM (≈ 0.247 µg/mL) | > 125 µM | – | –
3 | O=[N+]([O-])c1cn2c(n1)OC[C@@H](OCc1ccccc1-c1ccc3ccccc3c1)C2 | 3.1 µM (≈ 1.24 µg/mL) | 1.6 µM (≈ 0.642 µg/mL) | > 125 µM | – | –
4 | O=[N+]([O-])c1cn2c(n1)OC[C@@H](OCc1cccc(-c3cccc(C(F)(F)F)c3)c1)C2 | 2.9 µM (≈ 1.22 µg/mL) | 0.34 µM (≈ 0.143 µg/mL) | > 125 µM | – | –
5 | Cc1cccc(C)c1-c1ccc(CO[C@@H]2COc3nc([N+](=O)[O-])cn3C2)cc1 | 0.93 µM (≈ 0.353 µg/mL) | 0.39 µM (≈ 0.148 µg/mL) | > 125 µM | – | –
6 | O=[N+]([O-])c1cn2c(n1)OC[C@@H](OCc1ccc(-c3ccc(CO)cc3)cc1)C2 | 3.7 µM (≈ 1.41 µg/mL) | 0.54 µM (≈ 0.206 µg/mL) | > 125 µM | – | –
7 | O=[N+]([O-])c1cn2c(n1)OC[C@@H](OCc1cccc(-c3ccc(OCCCO)cc3)c1)C2 | 1.5 µM (≈ 0.638 µg/mL) | 0.36 µM (≈ 0.153 µg/mL) | > 125 µM | – | –
8 | NC(=O)c1cccc(-c2ccc(CO[C@@H]3COc4nc([N+](=O)[O-])cn4C3)cc2)c1 | 6.7 µM (≈ 2.64 µg/mL) | 2.8 µM (≈ 1.1 µg/mL) | > 125 µM | – | –
9 | CSc1cccc(-c2ccccc2CO[C@@H]2COc3nc([N+](=O)[O-])cn3C2)c1 | 3.2 µM (≈ 1.27 µg/mL) | 0.81 µM (≈ 0.322 µg/mL) | > 125 µM | – | –
10 | CS(=O)(=O)c1ccc(-c2ccc(CO[C@@H]3COc4nc([N+](=O)[O-])cn4C3)cc2)cc1 | 14 µM (≈ 6.01 µg/mL) | 0.67 µM (≈ 0.288 µg/mL) | > 125 µM | – | –
11 | Nc1ccc(-c2ccc(CO[C@@H]3COc4nc([N+](=O)[O-])cn4C3)cc2)cc1 | 1.9 µM (≈ 0.696 µg/mL) | 0.49 µM (≈ 0.18 µg/mL) | > 125 µM | – | –
12 | O=[N+]([O-])c1cn2c(n1)OC[C@@H](OCc1ccccc1-c1cccc(OC(F)(F)F)c1)C2 | 6.3 µM (≈ 2.74 µg/mL) | 1.9 µM (≈ 0.827 µg/mL) | > 125 µM | – | –
13 | N#Cc1ccc(-c2ccccc2CO[C@@H]2COc3nc([N+](=O)[O-])cn3C2)cc1 | 19 µM (≈ 7.15 µg/mL) | 8.4 µM (≈ 3.16 µg/mL) | > 125 µM | – | –
14 | O=[N+]([O-])c1cn2c(n1)OC[C@@H](OCc1ccccc1-c1ccccc1OC(F)(F)F)C2 | 6.2 µM (≈ 2.7 µg/mL) | 1.2 µM (≈ 0.522 µg/mL) | > 125 µM | – | –
15 | O=[N+]([O-])c1cn2c(n1)OC[C@@H](OCc1ccc(-c3ccc(OCCCO)cc3)cc1)C2 | 2.2 µM (≈ 0.936 µg/mL) | 0.6 µM (≈ 0.255 µg/mL) | > 125 µM | – | –
16 | O=[N+]([O-])c1cn2c(n1)OC[C@@H](OCc1ccccc1-c1ccc(F)cc1)C2 | 3.4 µM (≈ 1.26 µg/mL) | 1.2 µM (≈ 0.443 µg/mL) | > 125 µM | – | –
17 | COc1cccc(OC)c1-c1ccc(CO[C@@H]2COc3nc([N+](=O)[O-])cn3C2)cc1 | 1 µM (≈ 0.411 µg/mL) | 0.31 µM (≈ 0.128 µg/mL) | > 125 µM | – | –
18 | O=[N+]([O-])c1cn2c(n1)OC[C@@H](OCc1cccc(-c3ccc(O)cc3)c1)C2 | 5.8 µM (≈ 2.13 µg/mL) | 0.54 µM (≈ 0.198 µg/mL) | > 125 µM | – | –
19 | COc1cc(OC)cc(-c2ccc(CO[C@@H]3COc4nc([N+](=O)[O-])cn4C3)cc2)c1 | 0.79 µM (≈ 0.325 µg/mL) | 0.28 µM (≈ 0.115 µg/mL) | > 125 µM | – | –
20 | CC(=O)c1ccc(-c2ccccc2CO[C@@H]2COc3nc([N+](=O)[O-])cn3C2)cc1 | 36 µM (≈ 14.2 µg/mL) | 17 µM (≈ 6.69 µg/mL) | > 125 µM | – | –
21 | O=[N+]([O-])c1cn2c(n1)OC[C@@H](OCc1cccc(-c3ccccc3OC(F)(F)F)c1)C2 | 3.3 µM (≈ 1.44 µg/mL) | 0.46 µM (≈ 0.2 µg/mL) | > 125 µM | – | –
22 | O=[N+]([O-])c1cn2c(n1)OC[C@@H](OCc1cccc(-c3cccc(O)c3)c1)C2 | 3.7 µM (≈ 1.36 µg/mL) | 0.3 µM (≈ 0.11 µg/mL) | > 125 µM | – | –

Row | Structure (SMILES) | MIC [1] | MIC [2] | IC50 [3] | CFU [4] | fold change (FC) [5]
23 | CN(C)CCOc1cccc(-c2ccc(CO[C@@H]3COc4nc([N+](=O)[O-])cn4C3)cc2)c1 | 18 µM (≈ 7.89 µg/mL) | 1.5 µM (≈ 0.658 µg/mL) | > 125 µM | – | –
24 | Cc1cc(-c2ccc(CO[C@@H]3COc4nc([N+](=O)[O-])cn4C3)cc2)cc(C)c1O | 1.5 µM (≈ 0.593 µg/mL) | 0.3 µM (≈ 0.119 µg/mL) | > 125 µM | – | –
25 | O=[N+]([O-])c1cn2c(n1)OC[C@@H](OCc1ccccc1-c1cccc(F)c1)C2 | 3 µM (≈ 1.11 µg/mL) | 0.62 µM (≈ 0.229 µg/mL) | > 125 µM | – | –
26 | COc1ccc(-c2ccccc2CO[C@@H]2COc3nc([N+](=O)[O-])cn3C2)cc1F | 3.8 µM (≈ 1.52 µg/mL) | 1.8 µM (≈ 0.719 µg/mL) | > 125 µM | – | –
27 | NC(=O)c1ccc(-c2ccc(CO[C@@H]3COc4nc([N+](=O)[O-])cn4C3)cc2)cc1 | 15 µM (≈ 5.92 µg/mL) | 2.1 µM (≈ 0.828 µg/mL) | > 125 µM | – | –
28 | O=[N+]([O-])c1cn2c(n1)OC[C@@H](OCc1ccccc1-c1ccc(OC(F)(F)F)cc1)C2 | 4.3 µM (≈ 1.87 µg/mL) | 2.3 µM (≈ 1 µg/mL) | > 125 µM | – | –
29 | O=[N+]([O-])c1cn2c(n1)OC[C@@H](OCc1ccc(-c3ccc(O)cc3)cc1)C2 | 4.3 µM (≈ 1.58 µg/mL) | 0.64 µM (≈ 0.235 µg/mL) | > 125 µM | – | –
30 | O=[N+]([O-])c1cn2c(n1)OC[C@@H](OCc1ccc(-c3ccc(OC(F)(F)F)cc3)cc1)C2 | 1.3 µM (≈ 0.566 µg/mL) | 0.035 µM (≈ 0.0152 µg/mL) | > 125 µM | <2 | >205
31 | O=[N+]([O-])c1cn2c(n1)OC[C@@H](OCc1cccc(-c3ccc(OCCCN4CCOCC4)cc3)c1)C2 | 11 µM (≈ 5.44 µg/mL) | 0.69 µM (≈ 0.341 µg/mL) | > 125 µM | – | –
32 | O=[N+]([O-])c1cccc(-c2ccc(CO[C@@H]3COc4nc([N+](=O)[O-])cn4C3)cc2)c1 | 0.76 µM (≈ 0.301 µg/mL) | 0.13 µM (≈ 0.0515 µg/mL) | > 125 µM | – | –
33 | CSc1ccc(-c2ccccc2CO[C@@H]2COc3nc([N+](=O)[O-])cn3C2)cc1 | 3.4 µM (≈ 1.35 µg/mL) | 1.3 µM (≈ 0.517 µg/mL) | > 125 µM | – | –
34 | COc1cccc(-c2ccc(CO[C@@H]3COc4nc([N+](=O)[O-])cn4C3)cc2)c1 | 1.9 µM (≈ 0.725 µg/mL) | 0.27 µM (≈ 0.103 µg/mL) | > 125 µM | – | –
35 | O=[N+]([O-])c1cn2c(n1)OC[C@@H](OCc1ccc(-c3cccc(OCCCO)c3)cc1)C2 | 3.2 µM (≈ 1.36 µg/mL) | 0.18 µM (≈ 0.0766 µg/mL) | > 125 µM | – | –
36 | N#Cc1cccc(-c2ccccc2CO[C@@H]2COc3nc([N+](=O)[O-])cn3C2)c1 | 8.2 µM (≈ 3.09 µg/mL) | 0.8 µM (≈ 0.301 µg/mL) | > 125 µM | – | –
37 | O=Cc1ccc(-c2ccc(CO[C@@H]3COc4nc([N+](=O)[O-])cn4C3)cc2)cc1 | 1 µM (≈ 0.379 µg/mL) | 0.2 µM (≈ 0.0759 µg/mL) | > 125 µM | – | –
38 | O=[N+]([O-])c1cn2c(n1)OC[C@@H](OCc1ccccc1-c1ccccc1)C2 | 2.5 µM (≈ 0.878 µg/mL) | 0.64 µM (≈ 0.225 µg/mL) | > 125 µM | – | –
39 | COc1ccc(-c2cccc(CO[C@@H]3COc4nc([N+](=O)[O-])cn4C3)c2)cc1F | 2.2 µM (≈ 0.879 µg/mL) | 0.19 µM (≈ 0.0759 µg/mL) | > 125 µM | – | –
40 | O=[N+]([O-])c1cn2c(n1)OC[C@@H](OCc1ccc(-c3cccc(-c4ccccc4)c3)cc1)C2 | 0.88 µM (≈ 0.376 µg/mL) | 0.31 µM (≈ 0.133 µg/mL) | > 125 µM | – | –
41 | CC(=O)c1ccc(-c2cccc(CO[C@@H]3COc4nc([N+](=O)[O-])cn4C3)c2)cc1 | 1.9 µM (≈ 0.747 µg/mL) | 0.3 µM (≈ 0.118 µg/mL) | > 125 µM | – | –
42 | COc1cc(C)c(-c2ccc(CO[C@@H]3COc4nc([N+](=O)[O-])cn4C3)cc2)c(C)c1 | 0.94 µM (≈ 0.385 µg/mL) | 0.58 µM (≈ 0.237 µg/mL) | > 125 µM | – | –
43 | O=[N+]([O-])c1cn2c(n1)OC[C@@H](OCc1ccc(-c3ccc(OCCO)cc3)cc1)C2 | 3.3 µM (≈ 1.36 µg/mL) | 0.55 µM (≈ 0.226 µg/mL) | > 125 µM | – | –
44 | O=[N+]([O-])c1cn2c(n1)OC[C@@H](OCc1cccc(-c3cccc(OCCCN4CCOCC4)c3)c1)C2 | 11 µM (≈ 5.44 µg/mL) | 1.4 µM (≈ 0.692 µg/mL) | > 125 µM | – | –
